Calls of active or inactive are those of the source. The calls are words filed in the database; no cut-off is given here.
Assays:
[1] = molecular target: T1, Prostaglandin E synthase (Homo sapiens) (UniProt O14684); assay: Competitive inhibition of full-length microsomal PGES-1 (unknown origin) expressed in Escherichia coli Rosetta(DE3) using PGH2 as substrate incubated for 5 mins prior to substrate addition relative to control
T1 sequence (whole entry): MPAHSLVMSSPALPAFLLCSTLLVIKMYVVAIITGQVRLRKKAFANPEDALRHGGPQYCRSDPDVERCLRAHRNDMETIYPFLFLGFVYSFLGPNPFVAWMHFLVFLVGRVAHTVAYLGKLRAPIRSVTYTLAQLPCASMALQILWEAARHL

[2] = molecular target: T2, Polyunsaturated fatty acid 5-lipoxygenase (Homo sapiens) (UniProt P09917); assay: Inhibition of 5-LOX (unknown origin) at 10 uM by human whole blood LTB4 assay
T2 sequence (whole entry): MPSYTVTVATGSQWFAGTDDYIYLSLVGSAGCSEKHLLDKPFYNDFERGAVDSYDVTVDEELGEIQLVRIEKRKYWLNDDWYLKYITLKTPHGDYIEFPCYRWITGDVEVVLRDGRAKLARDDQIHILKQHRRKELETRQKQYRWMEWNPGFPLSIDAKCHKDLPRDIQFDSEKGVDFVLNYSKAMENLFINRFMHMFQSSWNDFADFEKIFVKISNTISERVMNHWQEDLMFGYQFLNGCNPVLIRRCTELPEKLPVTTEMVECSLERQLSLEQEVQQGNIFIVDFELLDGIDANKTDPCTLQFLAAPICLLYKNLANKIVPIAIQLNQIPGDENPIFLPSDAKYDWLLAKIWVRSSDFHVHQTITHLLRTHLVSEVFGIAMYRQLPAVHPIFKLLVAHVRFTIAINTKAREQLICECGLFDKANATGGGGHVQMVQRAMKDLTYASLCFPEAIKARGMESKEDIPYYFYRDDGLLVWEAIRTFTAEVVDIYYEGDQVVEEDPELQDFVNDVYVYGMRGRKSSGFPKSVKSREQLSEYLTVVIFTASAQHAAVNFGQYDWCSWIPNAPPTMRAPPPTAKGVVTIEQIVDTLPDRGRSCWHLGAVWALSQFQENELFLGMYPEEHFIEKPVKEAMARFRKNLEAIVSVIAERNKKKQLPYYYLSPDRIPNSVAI

[3] = tested on: Prostaglandin G/H synthase 2 (COX-2); assay: Inhibition of COX-2 (unknown origin)-mediated TMPD oxidation using PGG2 as substrate at 100 uM incubated 15 mins prior to substrate addition measured after 36 secs by spectrophotometric analysis; settings: Homo sapiens
[4] = molecular target: T1, Prostaglandin E synthase (Homo sapiens); assay: Competitive inhibition of full-length microsomal PGES-1 (unknown origin) expressed in Escherichia coli Rosetta(DE3) using PGH2 as substrate preincubated for 15 mins relative to control in presence of higher glutathione disulfide concentration
Procedure, shortened: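 This GSSG control repeated the cofactor competition setup, with added GSH replaced by GSSG at the same final mass-volume percentage. 2.5 mM GSH was always present, and PGH2 was 17 μM. Preincubation was 15 min at 4 °C. Zero inhibition was set from the GSH activity curve, and PGE2 was read by EIA. Mean ± SEM, n = 3.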

Prostaglandin E synthase [5] = molecular target: T3, Prostaglandin E synthase (Homo sapiens, UniProt O14684); assay: Inhibition of full-length microsomal PGES-1 (unknown origin) expressed in Escherichia coli Rosetta(DE3) using PGH2 as substrate assessed as inhibition of PGH2 conversion to PGE2 incubated 15 mins prior to substrate addition measured after 1 min by EIA
T3 sequence (O14684 whole entry): T1 sequence (whole entry)
Procedure, shortened: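 Reactions used 2.5 mM cofactor and 17 μM PGH2 for 1 min at 4 °C, then were stopped, and PGE2 was quantified by EIA. IC50 came from dose-response curves. Mean ± SEM, n = 3.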

[6] = molecular target: T2, Polyunsaturated fatty acid 5-lipoxygenase (Homo sapiens); assay: Inhibition of 5-LOX-mediated LTB4 formation in human whole blood at 10 uM incubated for 20 mins prior to substrate addition measured after 0.5 hrs by EIA in presence of calcium ionophore A23187
Procedure, shortened: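 Human whole blood was stimulated with calcium ionophore A23187 (final 20 μg/mL) for 0.5 h at 37 °C to induce LTB4 formation. Compounds were tested at 10 μM.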

[7] = molecular target: T1, Prostaglandin E synthase (Homo sapiens); assay: Competitive inhibition of full-length microsomal PGES-1 (unknown origin) expressed in Escherichia coli Rosetta(DE3) using PGH2 as substrate incubated for 5 mins prior to substrate addition relative to control in presence of increased substrate concentration
Prostaglandin E synthase [8] = molecular target: T3, Prostaglandin E synthase; assay: Inhibition of PGES-1 in human whole blood assessed as LPS-induced PGE2 formation incubated for 15 mins prior to LPS addition measured after 24 hrs by EIA
Procedure, shortened: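 Fresh heparinized blood came from healthy volunteers free of NSAIDs for at least 14 days. It was preincubated 15 min at 37 °C with compound or DMSO vehicle. LPS (final 100 μg/mL) was then added for 24 h at 37 °C. Plasma was obtained by centrifugation at 4 °C, and PGE2 was read by EIA.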

[9] = molecular target: T1, Prostaglandin E synthase (Homo sapiens); assay: Competitive inhibition of full-length microsomal PGES-1 (unknown origin) expressed in Escherichia coli Rosetta(DE3) using PGH2 as substrate preincubated for 15 mins relative to control in presence of 25 mM of cofactor GSH
[10] = tested on: Prostaglandin G/H synthase 1 (COX-1); assay: Inhibition of COX-1 (unknown origin)-mediated TMPD oxidation using PGG2 as substrate at 100 uM incubated 15 mins prior to substrate addition measured after 36 secs by spectrophotometric analysis; settings: Homo sapiens
[11] = molecular target: T1, Prostaglandin E synthase (Homo sapiens); assay: Competitive inhibition of full-length microsomal PGES-1 (unknown origin) expressed in Escherichia coli Rosetta(DE3) using PGH2 as substrate preincubated for 15 mins relative to control in presence of 2.5 mM of cofactor GSH
[12] = molecular target: T1, Prostaglandin E synthase (Homo sapiens); assay: Inhibition of full-length microsomal PGES-1 (unknown origin) expressed in Escherichia coli Rosetta(DE3) using PGH2 as substrate assessed as PGH2 conversion to PGE2 at 10 uM incubated 15 mins prior to substrate addition measured after 1 min by EIA
[13] = molecular target: T1, Prostaglandin E synthase (Homo sapiens); assay: Inhibition of microsomal PGES-1 (unknown origin) expressed in Escherichia coli using PGH2 as substrate assessed as inhibition of PGE2 formation at 10 uM by reversed phase HPLC analysis

`COc1ccc(-c2nnc(SCC(=O)c3ccc4c(c3)Cc3ccccc3-4)nc2-c2ccc(OC)cc2)cc1` showed an inhibition [1] of over 60%, an inhibition [2] of 20% and an inhibition [3] of under 1%. The inhibition [4] was “Active”, the IC50 (Prostaglandin E synthase [5]) was 4 nM and the inhibition [6] was under 1%. It also gave an inhibition [7] of 0%, an IC50 (Prostaglandin E synthase [8]) of 300 nM and an inhibition [9] of under 15%. The inhibition [10] was 2.1% and the inhibition [11] was 80%.
`CCOc1cc(/C=C2/C(=O)N(c3ccc(Cl)cc3)N=C2C)ccc1OCC(=O)O` showed an inhibition [12] of 10%.
In the case of `Cc1ccc2oc(-c3cccc(NC(=O)c4ccccc4[N+](=O)[O-])c3)nc2c1`, the inhibition [13] is reported as 50%.
Work on `CCOC(=O)C1=C(C)N=c2s/c(=C\c3ccc(-c4ccc(Cl)c(C(=O)O)c4)o3)c(=O)n2C1c1ccccc1Cl` (stereo not given) yielded an inhibition [1] of over 60%, an inhibition [2] of under 1% and an inhibition [3] of 12.9%. The inhibition [4] was “Active”, the IC50 (Prostaglandin E synthase [5]) was 2 nM and the inhibition [6] was under 1%. For the same compound, the inhibition [7] was 0%, the IC50 (Prostaglandin E synthase [8]) was 6500 nM and the inhibition [9] was under 15%. The inhibition [10] was under 1% and the inhibition [11] was 80%.
For `O=C(O)CN1C(=O)/C(=C2/C(=O)N(CC(=O)O)c3ccccc32)SC1=S`, the inhibition [1] was over 60%, the inhibition [2] was under 1% and the inhibition [3] was 14.7%. The inhibition [4] was “Active”, the IC50 (Prostaglandin E synthase [5]) was 1.8 nM and the inhibition [6] was under 1%. For the same compound, the inhibition [7] was 0%, the IC50 (Prostaglandin E synthase [8]) was 3800 nM and the inhibition [9] was under 15%. For the same compound, the inhibition [10] was under 1% and the inhibition [11] was 80%.
